Assay results published in ChEMBL document CHEMBL1157575, “Antitumor agents. 272. Structure-activity relationships and in vivo selective anti-breast cancer activity of novel neo-tanshinlactone analogues” (J Med Chem, 2010).
Converted amounts (≈) assume the structure as drawn.

Columns and labels:
[1] = tested on: MCF7; assay: Growth inhibition of human MCF7 cells after 72 hrs by SRB assay; type: functional; settings: MCF7, 72 h, read-out: ED50 (the source's name)
Procedure, shortened: (§1)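 SRB assay. Cells were grown in RPMI-1640 with 10% FBS at 37 °C and 5% CO2, then seeded in 96-well plates. Compound was added from DMSO stock, followed by 72 h incubation. Cells were fixed with 10% TCA, stained with 0.4% SRB, solubilized in 10 mM Tris base, and read at 515 nm. ED50 is the concentration giving 50% reduction of net protein increase versus control; mean of at least three independent determinations.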

[2] = tested on: SK-BR-3; assay: Growth inhibition of human SK-BR-3 cells after 72 hrs by SRB assay; type: functional; settings: SK-BR-3, 72 h, read-out: ED50 (the source's name); procedure, shortened: as §1
[3] = tested on: ZR-75-1; assay: Growth inhibition of human ZR-75-1 cells after 72 hrs by SRB assay; type: functional; settings: ZR-75-1, 72 h, read-out: ED50 (the source's name); procedure, shortened: as §1
[4] = tested on: MDA-MB-231; assay: Growth inhibition of human MDA-MB-231 cells after 72 hrs by SRB assay; type: functional; settings: MDA-MB-231, 72 h, read-out: ED50 (the source's name); procedure, shortened: as §1
[5] = tested on: A549; assay: Cytotoxicity against human A549 cells after 72 hrs by SRB assay; type: functional; settings: A549, 72 h, read-out: ED50 (the source's name)
[6] = tested on: DU-145; assay: Cytotoxicity against human DU145 cells after 72 hrs by SRB assay; type: functional; settings: DU-145, 72 h, read-out: ED50 (the source's name)
[7] = tested on: KB; assay: Cytotoxicity against human KB cells after 72 hrs by SRB assay; type: functional; settings: read-out: ED50 (the source's name); procedure, shortened: as §1
[8] = Cytotoxicity against human KBVIN cells after 72 hrs by SRB assay; type: functional; settings: read-out: ED50 (the source's name); procedure, shortened: as §1
[9] = Cytotoxicity against human 184A1 cells after 72 hrs by MTT assay; type: cell-based; settings: read-out: ED50
Procedure, shortened: (§2)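 MTT assay. Cells were seeded at 5000/well in recommended growth medium and incubated overnight. Compound was added in DMSO, followed by 72 h at 37 °C in 5% CO2. MTT reagent was added for 2 h and formazan was read at OD 570 nm. Values were interpolated ED50; data are from replicates in a single experiment.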

[10] = Cytotoxicity against human MCF10A cells after 72 hrs by MTT assay; type: cell-based, MCF-10A; settings: read-out: ED50; procedure, shortened: as §2
[11] = tested on: ZR-75-1; assay: Antitumor activity against human ZR-75-1 cells xenografted in athymic nude mouse SCID assessed as mean time to end point at 10 mg/kg, ip administered in QOD schedule; type: functional; settings: route intraperitoneal
Procedure, shortened: (§3)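 Female SCID mice, 5 weeks old, 20-24 g, implanted s.c. in the right flank with 1 × 10^7 ZR-75-1 cells in PBS. Tumors were caliper-measured, with volume = w² × l/2. Dosing was i.p. in vehicle (4% benzyl alcohol/6% cremophor/90% D5W); vehicle controls were given qod to end. TTE is the mean time to endpoint. %TGD = (T−C)/C × 100. Logrank test, P ≤ 0.05.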

[12] = tested on: ZR-75-1; assay: Antitumor activity against human ZR-75-1 cells xenografted in athymic nude mouse SCID assessed as tumor growth delay at 10 mg/kg, ip administered in QOD schedule; type: functional; settings: route intraperitoneal; procedure, shortened: as §3
[13] = biological target: Casein kinase II subunit alpha (Homo sapiens) (UniProt P68400); assay: Inhibition of human recombinant CK2alpha1 expressed in Sf9 cells at 10 uM
[14] = biological target: Tyrosine-protein kinase ABL1 (Mus musculus) (UniProt P00520); assay: Inhibition of mouse recombinant ABL expressed in Escherichia coli at 10 uM
[15] = biological target: RAC-alpha serine/threonine-protein kinase (Homo sapiens) (UniProt P31749); assay: Inhibition of human recombinant AKT1 expressed in Sf21 cells at 10 uM
[16] = tested on: ZR-75-1; assay: Antitumor activity against human ZR-75-1 cells xenografted in athymic nude mouse SCID assessed as mean time to end point at 20 mg/kg, ip administered in Q4D X 5 schedule; type: functional; settings: route intraperitoneal; procedure, shortened: as §3
[17] = tested on: ZR-75-1; assay: Antitumor activity against human ZR-75-1 cells xenografted in athymic nude mouse SCID assessed as tumor growth delay at 20 mg/kg, ip administered in Q4D X 5 schedule; type: functional; settings: route intraperitoneal; procedure, shortened: as §3
[18] = tested on: ZR-75-1; assay: Selectivity for ED50 for human ZR-75-1 to ED50 for human SK-BR-3; type: functional
Procedure, shortened: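 SRB growth assay: ZR-75-1 and SK-BR-3 cells in RPMI-1640 with 10% FBS at 37 °C under 5% CO2, seeded in 96-well plates, compound added from DMSO stock, 72 h exposure, TCA fixation, SRB staining, absorbance at 515 nm. ED50 is 50% reduction of net protein increase, averaged from ≥3 independent runs; ratio of ZR-75-1 to SK-BR-3 ED50.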

Chain of Tyrosine-protein kinase ABL1 (Mus musculus) (P00520 whole entry): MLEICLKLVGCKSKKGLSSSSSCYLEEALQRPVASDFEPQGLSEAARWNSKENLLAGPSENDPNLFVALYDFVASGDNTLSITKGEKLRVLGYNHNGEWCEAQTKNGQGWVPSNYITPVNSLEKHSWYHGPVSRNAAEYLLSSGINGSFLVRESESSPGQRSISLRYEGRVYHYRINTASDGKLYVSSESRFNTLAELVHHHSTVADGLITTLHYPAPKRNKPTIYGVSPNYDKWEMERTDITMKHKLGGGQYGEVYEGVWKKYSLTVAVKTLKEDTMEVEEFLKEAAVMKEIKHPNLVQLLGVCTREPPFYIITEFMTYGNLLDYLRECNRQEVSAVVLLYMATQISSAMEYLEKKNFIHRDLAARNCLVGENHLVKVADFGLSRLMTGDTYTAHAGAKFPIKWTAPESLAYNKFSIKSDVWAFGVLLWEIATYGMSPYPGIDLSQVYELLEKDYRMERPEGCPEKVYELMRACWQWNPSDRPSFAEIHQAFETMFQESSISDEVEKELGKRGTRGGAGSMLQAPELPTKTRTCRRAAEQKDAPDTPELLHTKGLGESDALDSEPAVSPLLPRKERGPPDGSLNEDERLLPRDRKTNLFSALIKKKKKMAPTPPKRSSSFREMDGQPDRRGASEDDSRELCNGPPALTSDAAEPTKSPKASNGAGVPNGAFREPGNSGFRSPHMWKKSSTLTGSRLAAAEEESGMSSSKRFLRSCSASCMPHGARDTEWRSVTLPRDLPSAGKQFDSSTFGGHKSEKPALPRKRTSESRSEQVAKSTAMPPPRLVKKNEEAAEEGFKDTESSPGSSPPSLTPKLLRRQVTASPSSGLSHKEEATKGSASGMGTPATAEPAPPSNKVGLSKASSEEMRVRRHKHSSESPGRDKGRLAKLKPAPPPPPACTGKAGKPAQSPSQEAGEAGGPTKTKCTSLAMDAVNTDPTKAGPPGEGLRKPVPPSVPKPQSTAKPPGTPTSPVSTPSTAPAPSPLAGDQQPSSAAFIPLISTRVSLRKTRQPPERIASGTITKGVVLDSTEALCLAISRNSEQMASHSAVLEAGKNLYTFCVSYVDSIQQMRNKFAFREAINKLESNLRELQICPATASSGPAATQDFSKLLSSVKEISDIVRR
Chain of Casein kinase II subunit alpha (Homo sapiens) (P68400 whole entry, looked up): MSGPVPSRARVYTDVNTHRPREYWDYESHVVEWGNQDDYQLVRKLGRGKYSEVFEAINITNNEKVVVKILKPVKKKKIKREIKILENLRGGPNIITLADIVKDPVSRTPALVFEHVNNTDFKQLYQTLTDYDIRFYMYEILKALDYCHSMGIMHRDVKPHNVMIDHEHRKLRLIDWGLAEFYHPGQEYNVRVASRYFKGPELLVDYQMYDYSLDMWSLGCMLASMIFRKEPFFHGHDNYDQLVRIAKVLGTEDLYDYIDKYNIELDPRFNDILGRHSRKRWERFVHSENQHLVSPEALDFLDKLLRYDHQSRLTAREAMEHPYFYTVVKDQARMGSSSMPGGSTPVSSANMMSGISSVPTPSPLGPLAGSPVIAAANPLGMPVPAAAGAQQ
Chain of RAC-alpha serine/threonine-protein kinase (Homo sapiens) (P31749 whole entry): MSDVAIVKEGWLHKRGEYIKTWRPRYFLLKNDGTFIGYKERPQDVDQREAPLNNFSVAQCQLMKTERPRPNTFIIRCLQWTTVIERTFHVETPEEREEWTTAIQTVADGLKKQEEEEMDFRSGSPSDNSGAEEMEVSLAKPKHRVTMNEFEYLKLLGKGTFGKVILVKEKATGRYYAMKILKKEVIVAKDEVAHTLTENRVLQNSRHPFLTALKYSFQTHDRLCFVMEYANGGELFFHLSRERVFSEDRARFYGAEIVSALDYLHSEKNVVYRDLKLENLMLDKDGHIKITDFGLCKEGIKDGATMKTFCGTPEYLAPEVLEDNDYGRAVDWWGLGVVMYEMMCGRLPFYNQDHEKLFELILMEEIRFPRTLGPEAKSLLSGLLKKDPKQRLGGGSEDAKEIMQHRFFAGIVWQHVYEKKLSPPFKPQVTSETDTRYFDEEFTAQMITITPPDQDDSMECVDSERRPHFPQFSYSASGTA

SMILES | EC50 [1] [µg/mL] | EC50 [2] [µg/mL] | EC50 [3] [µg/mL] | EC50 [4] [µg/mL] | EC50 [7] [µg/mL] | other results
CCc1cccc2c1ccc1c3occ(CC)c3c(=O)oc21 | 1.3 (≈ 4.45 µM) | 1.5 (≈ 5.13 µM) | 0.6 (≈ 2.05 µM) | > 10 | 12 (≈ 41 µM) | EC50 [5]: 18 µg/mL (≈ 61.6 µM); EC50 [6]: 16 µg/mL (≈ 54.7 µM); EC50 [8]: 15 µg/mL (≈ 51.3 µM)
CCc1cccc2c1ccc1c3occ(C)c3c(=O)oc21 | 0.2 (≈ 0.719 µM) | 0.1 (≈ 0.359 µM) | 0.1 (≈ 0.359 µM) | 8.8 (≈ 31.6 µM) | 13 (≈ 46.7 µM) | EC50 [5]: 11 µg/mL (≈ 39.5 µM); EC50 [6]: 16 µg/mL (≈ 57.5 µM); CC50 at 72 h [9]: 4.4 µg/mL (≈ 15.8 µM); CC50 at 72 h [10]: 2.7 µg/mL (≈ 9.7 µM); Activity [11]: 29.5 days; Activity [12]: 95%; inhibition [13]: 99%; inhibition [14]: 93%; inhibition [15]: 93%
CCc1coc2c1c(=O)oc1c3cccc(C)c3ccc21 | 7.5 (≈ 26.9 µM) | 11 (≈ 39.5 µM) |  |  |  | 
Cc1oc2c(c1C)c(=O)oc1c3ccccc3ccc21 | > 20 | 6.9 (≈ 26.1 µM) |  |  |  | 
Cc1cc2c(=O)oc3c4ccccc4ccc3c2o1 | > 20 | 12 (≈ 48 µM) |  |  |  | 
Cc1cccc2c1ccc1c3occ(C)c3c(=O)oc21 | 0.6 (≈ 2.27 µM) | 0.2 (≈ 0.757 µM) | 0.3 (≈ 1.14 µM) | 10 (≈ 37.8 µM) |  | 
CCc1cccc2c1ccc1c3c(c(=O)oc12)C(C)CO3 (centres undefined) |  | 5.1 (≈ 18.2 µM) |  |  |  | 
CCc1cccc2c1ccc1c3occ(-c4ccc(OC)cc4)c3c(=O)oc21 | > 20 | > 20 |  |  |  | 
Cc1coc2c1c(=O)oc1c3cccc(O)c3ccc21 | 15 (≈ 56.3 µM) | 5 (≈ 18.8 µM) |  |  |  | 
Cc1coc2c1c(=O)oc1c3ccccc3n(C)c(=O)c21 | 11 (≈ 39.1 µM) | 12 (≈ 42.7 µM) |  |  |  | 
CCOc1cccc2c1ccc1c3occ(C)c3c(=O)oc21 | > 20 | 2.5 (≈ 8.49 µM) | 1.9 (≈ 6.46 µM) | 9.8 (≈ 33.3 µM) | 3.7 (≈ 12.6 µM) | EC50 [5]: 3.5 µg/mL (≈ 11.9 µM); EC50 [6]: 4.7 µg/mL (≈ 16 µM); EC50 [8]: 5.3 µg/mL (≈ 18 µM)
Cc1coc2c1c(=S)oc1c3ccccc3ccc21 | > 20 | > 20 |  |  |  | 
Cc1ccc2c(=O)oc3c4ccccc4ccc3c2c1 |  | > 20 |  |  |  | 
Cc1coc2c1c(=O)oc1c3cccc(OCCN(C)C)c3ccc21 | 5 (≈ 14.8 µM) | 5.8 (≈ 17.2 µM) |  |  |  | 
COc1cccc2c1ccc1c3occ(C)c3c(=O)oc21 | 2.3 (≈ 8.21 µM) | 0.2 (≈ 0.714 µM) | 0.1 (≈ 0.357 µM) | 6.4 (≈ 22.8 µM) | 13 (≈ 46.4 µM) | EC50 [6]: 14 µg/mL (≈ 50 µM); EC50 [8]: 12 µg/mL (≈ 42.8 µM)
Cc1coc2c1c(=O)[nH]c1c3ccccc3ccc12 |  | 4.4 (≈ 17.7 µM) |  |  |  | 

SMILES | EC50 [1] [µg/mL] | EC50 [2] [µg/mL] | EC50 [3] [µg/mL] | EC50 [4] [µg/mL] | EC50 [7] [µg/mL] | other results
CCc1cccc2c1ccc1c3occ(C)c3c(=S)oc21 | > 20 | 16 (≈ 54.4 µM) |  |  |  | 
Cc1coc2c1c(=O)oc1c3cccc(C(C)Br)c3ccc21 (centres undefined) |  | 0.1 (≈ 0.28 µM) | 0.1 (≈ 0.28 µM) | 14 (≈ 39.2 µM) | 13 (≈ 36.4 µM) | EC50 [5]: > 20 µg/mL; EC50 [6]: 18 µg/mL (≈ 50.4 µM); EC50 [8]: > 20 µg/mL
CC(=O)O[C@H]1C(=O)[C@@]2(C)[C@H]([C@H](OC(=O)c3ccccc3)[C@]3(O)C[C@H](OC(=O)[C@H](O)[C@@H](NC(=O)c4ccccc4)c4ccccc4)C(C)=C1C3(C)C)[C@]1(OC(C)=O)CO[C@@H]1C[C@@H]2O [PACLITAXEL] |  |  |  |  |  | Activity [16]: 35 days; Activity [17]: 132%
Cc1coc2c1c(=O)oc1c3cccc(F)c3ccc21 | 4.5 (≈ 16.8 µM) | 1.1 (≈ 4.1 µM) | 0.8 (≈ 2.98 µM) | > 10 | 13 (≈ 48.5 µM) | EC50 [5]: 14 µg/mL (≈ 52.2 µM); EC50 [6]: 18 µg/mL (≈ 67.1 µM); EC50 [8]: 15 µg/mL (≈ 55.9 µM)
CC(=O)Oc1cccc2c1ccc1c3occ(C)c3c(=O)oc21 | 6 (≈ 19.5 µM) | 5.7 (≈ 18.5 µM) |  |  |  | 
COc1ccc(-c2coc3c2c(=O)oc2c4ccccc4ccc32)cc1 |  | 5.8 (≈ 16.9 µM) |  |  |  | 
Cc1coc2c1c(=O)oc1c3cccc(C(C)C)c3ccc21 | 1.4 (≈ 4.79 µM) | 2 (≈ 6.84 µM) | 0.2 (≈ 0.684 µM) | > 10 | 11 (≈ 37.6 µM) | EC50 [8]: 7.3 µg/mL (≈ 25 µM); Ratio ED50 [18]: 10
CCc1cccc2c1ccc1c3occ(C)c3/c(=N/O)oc21 | > 20 | 19 (≈ 64.8 µM) |  |  |  | 
CC1COc2c1c(=O)oc1c2ccc2ccccc21 (centres undefined) |  | 14 (≈ 55.5 µM) |  |  |  | 
CCc1coc2c1c(=O)oc1c3ccccc3ccc21 | 2.5 (≈ 9.46 µM) | 1.8 (≈ 6.81 µM) | 2.3 (≈ 8.7 µM) | > 10 | 7.5 (≈ 28.4 µM) | EC50 [5]: 8.2 µg/mL (≈ 31 µM); EC50 [6]: 8.7 µg/mL (≈ 32.9 µM); EC50 [8]: 6.6 µg/mL (≈ 25 µM)
CCc1cccc2c1ccc1c3oc(C)cc3c(=O)oc21 | > 20 | 2.1 (≈ 7.55 µM) | 2.2 (≈ 7.9 µM) | 9.6 (≈ 34.5 µM) | 14 (≈ 50.3 µM) | EC50 [5]: 12 µg/mL (≈ 43.1 µM); EC50 [8]: 13 µg/mL (≈ 46.7 µM)
CCCn1c(=O)c2c3occ(C)c3c(=O)oc2c2ccccc21 | > 20 | 15 (≈ 48.5 µM) |  |  |  | 
Cc1coc2c1c(=O)sc1c3ccccc3ccc21 | > 20 | 12 (≈ 45.1 µM) |  |  |  | 
Cc1coc2c1c(=O)oc1c3ccccc3ccc21 | 4 (≈ 16 µM) | 1 (≈ 4 µM) | 4 (≈ 16 µM) |  |  | 
CCCc1cccc2c1ccc1c3occ(C)c3c(=O)oc21 | 1.2 (≈ 4.1 µM) | 0.1 (≈ 0.342 µM) | 0.3 (≈ 1.03 µM) | > 10 | 12 (≈ 41 µM) | EC50 [6]: 15 µg/mL (≈ 51.3 µM); EC50 [8]: 11 µg/mL (≈ 37.6 µM); Ratio ED50 [18]: 3
CCc1cccc2c1ccc1c3oc(C)c(C)c3c(=O)oc21 | 8 (≈ 27.4 µM) | 9.8 (≈ 33.5 µM) |  |  |  | 
